# In ChEMBL document CHEMBL1136695, “Novel and selective imidazole-containing biphenyl inhibitors of protein farnesyltransferase” (Bioorg Med Chem Lett, 2003):
# Values joined by “and” are separate entries in the source; they are usually repeats but may differ in a detail not shown here. Identical values can stand only once.
# How the values were obtained:
# [1] = molecular target: Protein farnesyltransferase (Bos taurus, UniProt P29702+P49355); assay: In vitro inhibitory activity against farnesyltransferase (FTase); assay type: protein-complex assay
# Summary of the method: (§1)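 FTase and GGTase1 enzymes purified from bovine brain; inhibition measured in vitro by scintillation proximity assay (SPA), IC50 determined.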
# [2] = Oral bioavailability in rat; assay type: ADME, organism-based; conditions: in vivo
# [3] = Half-life time in rat was determined; assay type: ADME, organism-based; conditions: in vivo
# NIH3T3 [4] = assay: Effective concentration against Ha-RAS processing in NIH3T3 ras-transformed cells; assay type: functional, cell-based; conditions: Mus musculus
# [5] = molecular target: Geranylgeranyl transferase type I (Bos taurus, UniProt P29702+Q5EAD5); assay: In vitro inhibition of geranylgeranyltransferase.; assay type: protein-complex assay; summary of the method: as §1
# NIH3T3 [6] = assay: Inhibitory activity against NIH3T3 ras-transformed cells at 1 uM; assay type: functional; conditions: Mus musculus
Structure (SMILES),IC50 [1],IC50 [5],further results
Cc1ccccc1-c1cc(NCc2cncn2C)ccc1C#N,1000 nM,–,–
Cn1cncc1CN(Cc1cccc(C#N)c1)c1ccc(C#N)c(-c2cccc3ccccc23)c1,–,150 nM,bioavailability [2]: 10%; half-life [3]: < 1 h; EC50 (NIH3T3 [4]): 50 nM
Cc1ccccc1-c1cc(N(Cc2ccccc2)Cc2cnc[nH]2)ccc1C#N,84 nM,–,–
Cn1cncc1CN(c1ccc(C#N)c(-c2cccc3ccccc23)c1)S(=O)(=O)c1ccccc1,18 nM,1900 nM,–
Cc1ccccc1-c1cc(C(OCc2ccccc2)c2cncn2C)ccc1C#N (stereo not given),65 nM,–,–
Cn1cncc1CN(Cc1ccccc1)c1ccc(C#N)c(-c2cccc3ccccc23)c1,1.5 nM and 11 nM,–,–
NC(=O)N1CCC(CC(=O)N2CCC([C@H]3c4ncc(Br)cc4CCc4cc(Cl)cc(Br)c43)CC2)CC1 [LONAFARNIB],7.8 nM,–,EC50 (NIH3T3 [4]): 160 nM
Cn1cncc1[C@@](N)(c1ccc(Cl)cc1)c1ccc2c(c1)c(-c1cccc(Cl)c1)cc(=O)n2C [TIPIFARNIB],0.57 nM,–,EC50 (NIH3T3 [4]): 2 nM

# More lines, main results first:
IC50 [1],IC50 [5],Structure (SMILES),further results
0.37 nM,650 nM,Cn1cncc1CN(Cc1ccnc(C#N)c1)c1ccc(C#N)c(-c2cccc3ccccc23)c1,EC50 (NIH3T3 [4]): 80 nM
10 nM,1000 nM,Cc1ccccc1-c1cc(N(Cc2ccc(C#N)cc2)Cc2cncn2C)ccc1C#N,inhibition at 1 µM (NIH3T3 [6]): 29%
14 nM,310 nM,Cn1cncc1CN(C(=O)c1ccccc1)c1ccc(C#N)c(-c2cccc3ccccc23)c1,–
11 nM,–,Cc1ccccc1-c1cc(N(Cc2ccccc2)Cc2cncn2C)ccc1C#N,–
0.97 nM,1200 nM,Cc1ccccc1-c1cc(N(Cc2cccc(C#N)c2)Cc2cncn2C)ccc1C#N,EC50 (NIH3T3 [4]): 70 nM
1.5 nM,1000 nM,Cn1cncc1CN(Cc1ccc(C#N)cc1)c1ccc(C#N)c(-c2cccc3ccccc23)c1,inhibition at 1 µM (NIH3T3 [6]): 64%
1.9 nM,180 nM,Cn1cncc1CN(c1ccc(C#N)c(-c2cccc3ccccc23)c1)C1CCCCC1,–
1 nM,–,CCCCN(CCC1CCCCC1)Cc1ccc(C(=O)N[C@@H](CCSC)C(=O)O)c(-c2ccccc2C)c1,–
0.45 nM,230 nM,Cn1cncc1CN(Cc1cccc(Cl)c1)c1ccc(C#N)c(-c2cccc3ccccc23)c1,inhibition at 1 µM (NIH3T3 [6]): 45%
